# From ChEMBL document CHEMBL1124216, “A novel class of potential central nervous system agents. 3-Phenyl-2-(1-piperazinyl)-5H-1-benzazepines” (1988)
# How the values were obtained:
# Assay type in all cases: functional
# Mus musculus [1] = test: Antimaximal electroshock seizure (MES) activity in mice after peroral administration of 100 mg/kg of compound; 5/5; conditions: route oral
# Mus musculus [2] = test: Antiexploratory activity (EXPL) of mice determined by an antimex activity meter, 100 mg/kg of dose was administered perorally; No inhibition; conditions: route oral
# Mus musculus [3] = test: Antitremorine activity(TRM) of mice after peroral administration of 100 mg/kg of compound; No inhibition; conditions: route oral
# Mus musculus [4] = test: Antireserpine activity (RES) of mice after peroral administration of 100 mg/kg of compound; No inhibition; conditions: route oral
# Mus musculus [5] = test: Antimaximal electroshock seizure (MES) activity in mice after peroral administration of 100 mg/kg of compound; 0/5; conditions: route oral
# Mus musculus [6] = test: Antireserpine activity (RES) of mice after peroral administration of 100 mg/kg of compound; Slight inhibition (31-50%); conditions: route oral
# Mus musculus [7] = test: Antitremorine activity(TRM) of mice after peroral administration of 100 mg/kg of compound; Moderate inhibition (51-71%); conditions: route oral
# Mus musculus [8] = test: Antitremorine activity(TRM) of mice after peroral administration of 100 mg/kg of compound; Slight inhibition (31-50%); conditions: route oral
# Mus musculus [9] = test: Antireserpine activity (RES) of mice after peroral administration of 50 mg/kg of compound; No inhibition; conditions: route oral
# Mus musculus [10] = test: Antiexploratory activity (EXPL) of mice determined by an antimex activity meter, 50 mg/kg of dose was administered perorally; No inhibition; conditions: route oral
# Mus musculus [11] = test: Antiexploratory activity (EXPL) of mice determined by an antimex activity meter, 100 mg/kg of dose was administered perorally; Slight inhibition (31-50%); conditions: route oral
# Mus musculus [12] = test: Antipentylene tetrazole activity was determined in mice when administered perorally; conditions: po
# Method in brief: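 Groups of five male Std-ddY mice received compound orally in 0.5% tragacanth, then pentylenetetrazole 175 mg/kg ip. Blockade of the tonic extensor component scored as anticonvulsant. ED50 was the dose protecting 50% of animals (Litchfield-Wilcoxon).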
# Mus musculus [13] = test: Antimaximal electroshock seizure activity was determined in mice when administered perorally; conditions: po
# Mus musculus [14] = test: Antiexploratory activity (EXPL) of mice determined by an antimex activity meter, 100 mg/kg of dose was administered perorally; Moderate inhibition (51-71%); conditions: route oral
# Mus musculus [15] = test: Antimaximal electroshock seizure (MES) activity in mice after peroral administration of 10 mg/kg of compound; 0/5; conditions: route oral
# Canis familiaris = test: Inhibition of apomorphine induced emesis in dogs at 1 mg/kg of dose.; conditions: Canis lupus familiaris
# Method in brief: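 Beagle dogs (10-15 kg), groups of three, given compound po in a gelatin capsule; 2 h later apomorphine hydrochloride 0.3 mg/kg sc. Vomiting counted for 1 h; mean inhibition as percent of control. ED50 is the dose giving 50% inhibition of emesis, by Litchfield-Wilcoxon.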
# Mus musculus [16] = test: 3,4 -Dihydroxy phenylacetic acid (DOPAC) levels in mouse brain at 10 mg/kg dose.
# Method in brief: (§1)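 Male Std-ddY mice, 20-25 g, dosed orally with compound in 0.5% aqueous tragacanth. DOPAC was measured fluorometrically after purification by column chromatography on Sephadex G-10 and QAE-Sephadex. Brains from five mice per compound were pooled for each determination.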
# Mus musculus [17] = test: 3,4 -Dihydroxy phenylacetic acid (DOPAC) levels in mouse brain at 50 mg/kg dose.; method in brief: as §1
# Mus musculus [18] = test: The homovanillic acid (HVA) levels in mouse brain at 10 mg/kg of dose.
# Method in brief: (§2)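 Mice dosed orally in 0.5% aqueous tragacanth; brains of five mice per compound pooled. Homovanillic acid measured in brain extracts and reported as brain level.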
# Mus musculus [19] = test: The homovanillic acid (HVA) levels in mouse brain at 50 mg/kg of dose.; method in brief: as §2
# Mus musculus [20] = test: Exploratory activity of mice determined by an antimex activity meter, 50 mg/kg of dose was administered perorally
# Method in brief: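 Male Std-ddY mice (20-25 g), five per dose; compound in 0.5% aqueous tragacanth given orally. Two hours later each mouse placed in an Animex activity meter cage and locomotor activity counted for 3 min. Mean suppression expressed as percent inhibition of control; ED50 by Litchfield-Wilcoxon.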
# Mus musculus [21] = test: Antiexploratory activity (EXPL) of mice determined by an antimex activity meter,100 mg/kg of dose was administered perorally; No inhibition
SMILES,inhibition in vivo at 100 mg/kg (Mus musculus [2]) [%],inhibition in vivo at 100 mg/kg (Mus musculus [3]) [%],inhibition in vivo at 100 mg/kg (Mus musculus [4]) [%],Activity (Mus musculus [5]),other results
NC(=O)N1CCN(C2=Nc3ccc(Br)cc3CC=C2c2ccccc2)CC1,< 30,< 30,< 30,,Activity (Mus musculus [1]): 5
Brc1ccc2c(c1)CC=C(c1ccccc1)C(N1CCCCC1)=N2,< 30,< 30,,0,inhibition in vivo at 100 mg/kg (Mus musculus [6]): 31%
Clc1ccc(C2=CCc3ccc(Cl)cc3N=C2N2CCNCC2)cc1.O=C(O)/C=C/C(=O)O,< 30,,,0,inhibition in vivo at 100 mg/kg (Mus musculus [6]): 31%; inhibition in vivo at 100 mg/kg (Mus musculus [7]): 51%
C=CCN1CCN(C2=Nc3ccc(Br)cc3CC=C2c2ccccc2)CC1,< 30,< 30,,0,inhibition in vivo at 100 mg/kg (Mus musculus [6]): 31%
CCN1CCN(C2=Nc3ccc(C(C)C)cc3CC=C2c2ccccc2)CC1.O=C(O)/C=C/C(=O)O,< 30,,< 30,0,inhibition in vivo at 100 mg/kg (Mus musculus [8]): 31%
OCCN1CCN(C2=Nc3ccccc3CC=C2c2ccc(O)cc2)CC1,,,,,inhibition in vivo at 50 mg/kg (Mus musculus [9]): < 30%; inhibition in vivo at 50 mg/kg (Mus musculus [10]): < 30%
Brc1ccc2c(c1)CC=C(c1ccccc1)C(N1CCNCC1)=N2.O=C(O)/C=C/C(=O)O,< 30,,,0,inhibition in vivo at 100 mg/kg (Mus musculus [6]): 31%
Clc1ccc2c(c1)N=C(N1CCNCC1)C(c1ccccc1)=CC2.O=C(O)/C=C/C(=O)O,,< 30,,0,inhibition in vivo at 100 mg/kg (Mus musculus [6]): 31%; inhibition in vivo at 100 mg/kg (Mus musculus [11]): 31%
OCCN1CCN(C2=Nc3ccc(Br)cc3CC=C2c2ccccc2)CC1,< 30,< 30,< 30,,ED50 (Mus musculus [12]): 13.2 mg/kg; Activity (Mus musculus [1]): 5; ED50 (Mus musculus [13]): 14.6 mg/kg
OC1(c2ccc(Cl)cc2)CCN(C2=Nc3ccccc3CC=C2c2ccccc2)CC1,,< 30,< 30,0,inhibition in vivo at 100 mg/kg (Mus musculus [11]): 31%
Clc1ccc2c(c1)CC=C(c1ccccc1)C(N1CCN(Cc3ccccc3)CC1)=N2,< 30,< 30,,0,inhibition in vivo at 100 mg/kg (Mus musculus [6]): 31%
CN1CCN(C2=Nc3ccccc3CC=C2c2ccc(C(F)(F)F)cc2)CC1,,,,,inhibition in vivo at 50 mg/kg (Mus musculus [9]): < 30%; inhibition in vivo at 50 mg/kg (Mus musculus [10]): < 30%
CN1CCN(C2=Nc3ccc(F)cc3CC=C2c2ccccc2)CC1.Cl.Cl,,< 30,< 30,0,ED50 (Mus musculus [12]): > 200 mg/kg; ED50 (Mus musculus [13]): > 500 mg/kg; inhibition in vivo at 100 mg/kg (Mus musculus [11]): 31%
CN1CCN(C2=Nc3ccccc3CC=C2c2ccccc2)CC1.Cl.Cl,,< 30,,0,ED50 (Mus musculus [13]): > 100 mg/kg; inhibition in vivo at 100 mg/kg (Mus musculus [14]): 51%; inhibition in vivo at 100 mg/kg (Mus musculus [6]): 31%
CCc1ccc2c(c1)CC=C(c1ccccc1)C(N1CCN(C)CC1)=N2.Cl.Cl,,,< 30,,Activity (Mus musculus [15]): 0; Activity (Mus musculus [1]): 5; inhibition in vivo at 100 mg/kg (Mus musculus [7]): 51%
CN1CCN(C2=Nc3ccccc3CC=C2c2ccc(Cl)cc2)CC1.Cl.Cl,,,< 30,0,inhibition in vivo at 100 mg/kg (Mus musculus [8]): 31%; inhibition in vivo at 100 mg/kg (Mus musculus [11]): 31%
CCN1CCN(C2=Nc3ccccc3CC=C2c2ccc(Cl)cc2)CC1.Cl.Cl,,< 30,< 30,0,inhibition in vivo at 100 mg/kg (Mus musculus [14]): 51%
CN1CCN(C2=Nc3ccccc3CC=C2c2ccc(Br)cc2)CC1.Cl.Cl,,,,,"inhibition in vivo at 1 mg/kg (Canis familiaris): 72.5%; Control (Mus musculus [16]): 161%; Control (Mus musculus [17]): 233%; Control (Mus musculus [18]): 162%; Control (Mus musculus [19]): 294%; inhibition in vivo at 50 mg/kg (Mus musculus [20]; Mus musculus, po): 13.2%; Inhibition (Mus musculus [20]; route oral, 50 mg/kg): 13.2%; inhibition in vivo at 50 mg/kg (Mus musculus [10]): < 30%"
CN1CCN(C2=Nc3cc(Cl)ccc3CC=C2c2ccc(Cl)cc2)CC1.Cl.Cl,,< 30,< 30,0,inhibition in vivo at 100 mg/kg (Mus musculus [14]): 51%
Cl.OC1(c2ccc(Cl)cc2)CCN(C2=Nc3ccc(Br)cc3CC=C2c2ccccc2)CC1,,< 30,< 30,0,Inhibition (Mus musculus [21]): <30%
Cc1ccc(C2=CCc3ccccc3N=C2N2CCN(C)CC2)cc1.Cl.Cl,< 30,,,0,inhibition in vivo at 100 mg/kg (Mus musculus [6]): 31%; inhibition in vivo at 100 mg/kg (Mus musculus [8]): 31%
CCc1ccc2c(c1)CC=C(c1ccccc1)C(N1CCN(CC)CC1)=N2.Cl.Cl,,,< 30,,Activity (Mus musculus [15]): 0; Activity (Mus musculus [1]): 5; inhibition in vivo at 100 mg/kg (Mus musculus [7]): 51%; inhibition in vivo at 100 mg/kg (Mus musculus [11]): 31%
OCCN1CCN(C2=Nc3ccccc3CC=C2c2ccc(C(F)(F)F)cc2)CC1,,,,,inhibition in vivo at 50 mg/kg (Mus musculus [9]): < 30%; inhibition in vivo at 50 mg/kg (Mus musculus [10]): < 30%
Cl.Cl.OCCN1CCN(C2=Nc3ccccc3CC=C2c2ccccc2Cl)CC1,,,< 30,0,inhibition in vivo at 100 mg/kg (Mus musculus [14]): 51%; inhibition in vivo at 100 mg/kg (Mus musculus [8]): 31%
C1=C(c2ccccc2)C(N2CCCCC2)=Nc2ccccc2C1.Cl.Cl,,< 30,< 30,0,inhibition in vivo at 100 mg/kg (Mus musculus [11]): 31%
CCN1CCN(C2=Nc3ccccc3CC=C2c2ccccc2Cl)CC1.Cl.Cl,< 30,,< 30,0,inhibition in vivo at 100 mg/kg (Mus musculus [8]): 31%
CCN1CCN(C2=Nc3ccc(F)cc3CC=C2c2ccccc2)CC1.Cl.Cl,,< 30,< 30,0,ED50 (Mus musculus [12]): > 100 mg/kg; ED50 (Mus musculus [13]): > 500 mg/kg; inhibition in vivo at 100 mg/kg (Mus musculus [14]): 51%
CCN1CCN(C2=Nc3ccccc3CC=C2c2ccc(C(F)(F)F)cc2)CC1,,,,,inhibition in vivo at 50 mg/kg (Mus musculus [9]): < 30%; inhibition in vivo at 50 mg/kg (Mus musculus [10]): < 30%
